This is an account of results in ChEMBL document CHEMBL1136987, “Synthesis and evaluation of sphingosine analogues as inhibitors of sphingosine kinases” (J Med Chem, 2009).

Test [1] addresses T1, Sphingosine kinase 1 (Homo sapiens, UniProt Q9NYA1). Description: Inhibition of EGFP-fused human SPHK1 expressed in CHO cells at 10 uM. It is filed as cell-based. The essentials: (§1)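 Enzyme source: lysates (40 µg protein) of CHO cells transiently transfected (Lipofectamine 2000) with human SPHK1 (EGFP fusion) or SPHK2 plasmid. Compound at 10 µM in sphingosine kinase buffer with sphingosine-BSA complex (1 mM stock) and cold plus γ-[32P]ATP; 30 min at 37 °C. Lipids extracted with acidified chloroform/methanol, run on TLC, phosphorimaged; triplicate lanes per tube.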

In test [2] the target is T2, Sphingosine kinase 2 (Homo sapiens) (UniProt Q9NRA0).
T2 sequence (whole entry): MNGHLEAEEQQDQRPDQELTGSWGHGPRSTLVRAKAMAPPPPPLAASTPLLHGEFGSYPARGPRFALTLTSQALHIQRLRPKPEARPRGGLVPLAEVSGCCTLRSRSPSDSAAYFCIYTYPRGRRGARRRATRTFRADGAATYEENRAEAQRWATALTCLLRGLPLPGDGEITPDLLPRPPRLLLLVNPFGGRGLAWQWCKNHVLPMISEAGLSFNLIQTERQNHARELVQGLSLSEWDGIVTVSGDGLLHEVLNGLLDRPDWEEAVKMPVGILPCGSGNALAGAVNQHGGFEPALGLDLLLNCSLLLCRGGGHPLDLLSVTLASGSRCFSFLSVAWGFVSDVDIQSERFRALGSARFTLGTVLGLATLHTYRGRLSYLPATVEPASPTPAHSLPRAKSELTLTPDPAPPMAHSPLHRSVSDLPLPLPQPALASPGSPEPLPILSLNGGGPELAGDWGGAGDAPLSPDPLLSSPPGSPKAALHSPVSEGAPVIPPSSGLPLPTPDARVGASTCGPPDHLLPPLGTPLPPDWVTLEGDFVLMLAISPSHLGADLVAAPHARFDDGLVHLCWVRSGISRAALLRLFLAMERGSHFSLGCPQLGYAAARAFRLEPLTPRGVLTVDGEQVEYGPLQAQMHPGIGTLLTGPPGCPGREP
Description: Inhibition of human cloned SPHK2 expressed in CHO cells at 10 uM. Format: cell-based. The essentials:
as §1

Test [3] has as its target T1, Sphingosine kinase 1. Description: Effect on EGFP-fused human SPHK1 activity expressed in CHO cells at 10 uM relative to basal level. It is filed as cell-based. The essentials: as §1
In test [4] the target is T2, Sphingosine kinase 2 (Homo sapiens). Briefly: Effect on human cloned SPHK2 activity expressed in CHO cells at 10 uM relative to basal level. Format: cell-based. Summed up:
as §1

A further test concerns the target T3, Sphingosine kinase 2 (Homo sapiens, UniProt Q9NRA0).
T3 sequence (Q9NRA0 whole entry): T2 sequence (whole entry)
Briefly: Inhibition of human cloned SPHK2 expressed in CHO cells using D-erythro-sphingosine as substrate by Michaelis-Menten plot. The essentials: (§2)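 Kinetics of huSPHK1 or huSPHK2 from transfected CHO lysates, with D-erythro-sphingosine as substrate, in the 32P-ATP TLC assay (30 min, 37 °C). Michaelis-Menten behaviour was used to derive Km for sphingosine and Ki for the inhibitors.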

Test [5] deals with U-937. Description: Inhibition of basal sphingosine-1-phosphate levels in human U937 cells at 5 uM after 2 hrs by ELISA. Format: functional, cell-based. Summed up:
(§3)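 Human monocytic U937 cells, stimulated or not with TNFα, were incubated with or without inhibitor at 5 µM for 2 h. Cellular S1P was quantified by competitive S1P ELISA (sensitivity 30 nM).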
Background: An ELISA detects its analyte on a solid surface through an enzyme-linked reagent.

In test [6] the test system is U-937. Briefly: Inhibition of TNF-alpha-induced sphingosine-1-phosphate levels in human U937 cells at 5 uM after 2 hrs by ELISA. It is filed as functional, cell-based. Summed up: as §3
In test [7] the target is T2, Sphingosine kinase 2 (Homo sapiens). Description: Inhibition of human SPHK2 expressed in human U937 cells assessed as inhibition of endogenous sphingosine-1-phosphate levels at 5 uM after 2 hrs by ELISA. It is filed as cell-based. The conditions noted are these: U-937. The essentials:
(§4)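 U937 cells transfected with huSPHK1 or huSPHK2 plasmid, then incubated with or without inhibitor at 5 µM for 2 h. Endogenous S1P was measured by competitive ELISA (sensitivity 30 nM).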

In test [8] the target is Protein kinase C alpha type (Homo sapiens) (UniProt P17252). Description: Inhibition of human PKCalpha at 50 uM by gel electrophoresis. Summed up: (§5)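 PepTag nonradioactive assay: purified human PKCα with C1 peptide, PKC activator and reaction buffer. Inhibitor at 10, 25, 50, 75 or 100 µM, preincubated 2 min, then 30 min at 30 °C with enzyme. Stopped at 95 °C for 10 min.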

In test [9] the target is T1, Sphingosine kinase 1. Briefly: Inhibition of EGFP-fused human SPHK1 expressed in CHO cells using D-erythro-sphingosine as substrate by Michaelis-Menten plot. Summed up: as §2
The target of test [10] is T1, Sphingosine kinase 1. Briefly: Inhibition of EGFP-fused human SPHK1 expressed in CHO cells. It is filed as cell-based. The essentials:
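SPHK1 from transfected CHO cell lysates (40 µg per tube), sphingosine-BSA and γ-[32P]ATP, 30 min at 37 °C. Compounds tested at 0, 10, 25, 50 and 100 µM. Radiolabelled S1P measured by TLC and phosphorimaging. IC50 obtained from triplicate experiments and reported as mean ± SD.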

Test [11] concerns the target T1, Sphingosine kinase 1. Description: Inhibition of human SPHK1 expressed in human U937 cells assessed as inhibition of endogenous sphingosine-1-phosphate levels at 5 uM after 2 hrs by ELISA. Format: cell-based. The settings on record: U-937. Summed up: as §4
Test [12] concerns U-937. Description: Antiproliferative activity against human U937 cells at 10 uM after 24 to 72 hrs by MTT assay. It is filed as functional. The essentials: (§6)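 U937 or HL60 cells in RPMI 1640 with 10% FBS and 1% L-glutamine; 50 000 cells/well at 1 × 10^6 cells/mL. Compound at 10 µM, DMSO 0.5% of volume as vehicle control. Incubated 24, 48, 72 h at 37 °C, 5% CO2. MTT (4 mg/mL in RPMI) added for 2 h in dark, crystals dissolved in DMSO/glycine buffer, A570 read.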
In general terms: Tetrazolium dyes change colour on reduction, which living cells bring about.

A further test relates to HL-60. Description: Antiproliferative activity against human HL60 cells at 10 uM after 24 to 72 hrs by MTT assay. It is filed as functional. Summed up: as §6
Test [13] has as its target Protein kinase C alpha type (Homo sapiens) (UniProt P17252). Description: Inhibition of human PKCalpha at 100 uM by gel electrophoresis. The essentials:
as §5

Activity calls are given as the source filed them. No cut-off for these calls is given here.

T1 sequence (Q9NYA1 whole entry, the tested form may be a part): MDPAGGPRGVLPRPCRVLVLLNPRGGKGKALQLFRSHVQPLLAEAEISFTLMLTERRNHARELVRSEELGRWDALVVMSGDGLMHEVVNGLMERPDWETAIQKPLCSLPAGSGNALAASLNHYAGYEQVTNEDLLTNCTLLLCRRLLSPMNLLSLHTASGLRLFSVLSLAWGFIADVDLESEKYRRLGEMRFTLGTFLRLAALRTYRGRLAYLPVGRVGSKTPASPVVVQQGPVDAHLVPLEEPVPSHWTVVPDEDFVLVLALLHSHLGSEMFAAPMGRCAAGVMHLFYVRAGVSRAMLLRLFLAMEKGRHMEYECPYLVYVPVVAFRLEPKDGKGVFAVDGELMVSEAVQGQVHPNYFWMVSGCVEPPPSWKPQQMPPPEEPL

As to `CCCCC#C[C@H](O)[C@H](CO)NC(=O)OC(C)(C)C`, the inhibition entry (on Sphingosine kinase 1 [1]; in [2]) was “inactive” throughout. For the same compound, the figures for the Activity (on Sphingosine kinase 1 [3]; in test [4]) were 117% and 111%, respectively.

On to `CCCCCCCCC#CC(=O)[C@@H]1COC(C)(C)N1C(=O)OC(C)(C)C`, for which the inhibition (commonly the drop in the measured response relative to a control, in per cent) stood at 15.2% at Sphingosine kinase 1 [1] and 37.2% in [2]. Also, the values for the Activity (on Sphingosine kinase 1 [3]; in test [4]) were 84.8% and 62.8%, respectively.

The compound `CCCCCCCCCCCCCC#C[C@@H](O)[C@@H](N)CO` showed an inhibition against Sphingosine kinase 1 [1] of 24.4%. Also, in test [2], the inhibition result was “inactive”. Besides, the Activity came to 75.6% at Sphingosine kinase 1 [3] and 152% in [4].

On Sphingosine kinase 1 [1], `CCCCC#CC(=O)[C@@H]1COC(C)(C)N1C(=O)OC(C)(C)C` gave an inhibition of 9.08%. Further, the inhibition entry in [2] is “inactive”. For the same compound, the figures for the Activity (at Sphingosine kinase 1 [3]; in test [4]) were 90.9% and 115%, respectively.

With `CCCCCCCCCCCCC/C=C/[C@@H](O)[C@H](CO)N(C)C` [DIMETHYLSPINGOSINE], the inhibition in [2] turned out to be 33%. For the same compound, on Sphingosine kinase 2, the Ki (commonly the equilibrium dissociation constant of an inhibitor or competing ligand from its target) is 12.5 µM. Besides, in [4], the Activity was 67%. The outcome (with U-937 [5]; with U-937 [6]; in [7]; in [8]) was Active.

For the compound `CCCCC#CC(=O)[C@H](CO)NC(=O)OC(C)(C)C`, the inhibition entry (at Sphingosine kinase 1 [1]; in test [2]) was “inactive” in each case. Besides, the Activity was found to be 106% at Sphingosine kinase 1 [3] and 117% in test [4].

The compound `CCCCCCC(=O)[C@@H]1COC(C)(C)N1C(=O)OC(C)(C)C` showed an inhibition on Sphingosine kinase 1 [1] of 4.71%. Further, the inhibition result in test [2] is “inactive”. The Activity at Sphingosine kinase 1 [3] is 95.3%; in test [4], 126%.

Regarding `CCCCCCCCC#C[C@@H](O)[C@@H](N)CO`, the inhibition against Sphingosine kinase 1 [1] was 13.7%. Moreover, the inhibition entry in test [2] was “inactive”. Further, the Activity is 86.3% at Sphingosine kinase 1 [3] and 116% in test [4].

Consider `CCCCCCCCCCCCCC#CC(=O)[C@H](CO)NC(=O)OC(C)(C)C`, for which the inhibition against Sphingosine kinase 1 [1] is 56.9%; in test [2], 54.1%. Further, the inhibition constant Ki on Sphingosine kinase 1 [9] is 1000 nM. Further, inhibition at Sphingosine kinase 1 [10] was half-maximal at 1200 nM (IC50). Also, the results for the Activity (at Sphingosine kinase 1 [3]; in [4]) were 43.1% and 45.9%, respectively. Further, the result (with U-937 [5]; on Sphingosine kinase 1 [11]; in [7]; in the test with U-937 [12]) was Active. The result in the test with U-937 [6] was inactive.

In turn, `CCCCCCCCC#CC(=O)[C@H](CO)NC(=O)OC(C)(C)C` registered an inhibition at Sphingosine kinase 1 [1] of 4.2%. Besides, the inhibition entry in [2] was “inactive”. The Activity stood at 95.8% at Sphingosine kinase 1 [3] and 89.9% in test [4].

As for `CCCCC#C[C@@H](O)[C@@H](N)CO`, the inhibition result (at Sphingosine kinase 1 [1]; in [2]) was “inactive” each time. For the same compound, the Activity on Sphingosine kinase 1 [3] is 132%; in test [4], 109%.

Turning to `CCCCCCCCCCCCCC#CC(=O)[C@@H]1COC(C)(C)N1C(=O)OC(C)(C)C`, at Sphingosine kinase 1 [1], the inhibition was 54.7%. The inhibition entry in test [2] is “inactive”. Moreover, the affinity at Sphingosine kinase 1 [9], expressed as Ki, was 3000 nM. Moreover, the IC50 (commonly the concentration that gives 50% inhibition) against Sphingosine kinase 1 [10] was found to be 3300 nM. Besides, the Activity at Sphingosine kinase 1 [3] worked out at 45.3%; in test [4], 117%; in the test on U-937 [12] it was 10%; in the test with HL-60 it was 10%. Moreover, the outcome (with U-937 [6]; on Sphingosine kinase 1 [11]; in test [13]) was Active.

With `CCCCCCCCCCCCCC#C[C@@H](O)[C@@H]1COC(C)(C)N1C(=O)OC(C)(C)C`, the inhibition result (at Sphingosine kinase 1 [1]; in test [2]) was “inactive” throughout. Further, the results for the Activity (at Sphingosine kinase 1 [3]; in test [4]) were 112% and 123%, respectively.
